Data from ChEMBL document CHEMBL4024789, “Neutral Porphyrin Derivative Exerts Anticancer Activity by Targeting Cellular Topoisomerase I (Top1) and Promotes Apoptotic Cell Death without Stabilizing Top1-DNA Cleavage Complexes” (J Med Chem, 2018).
pEC50, pIC50: −log10 of the molar value. The source made the active and inactive calls. No cut-off for these calls is given here.

Tests used:
DNA topoisomerase 1 = biological target: T1, DNA topoisomerase 1 (Homo sapiens, UniProt P11387); assay: (§1) Inhibition of recombinant human topoisomerase-1 expressed in baculovirus infected sf9 cells using supercoiled pBS SK(+) DNA as substrate preincubated for 5 mins followed by substrate addition measured after 15 mins by ethidium bromide staining based agarose gel electrophoresis method
T1 sequence (P11387 whole entry): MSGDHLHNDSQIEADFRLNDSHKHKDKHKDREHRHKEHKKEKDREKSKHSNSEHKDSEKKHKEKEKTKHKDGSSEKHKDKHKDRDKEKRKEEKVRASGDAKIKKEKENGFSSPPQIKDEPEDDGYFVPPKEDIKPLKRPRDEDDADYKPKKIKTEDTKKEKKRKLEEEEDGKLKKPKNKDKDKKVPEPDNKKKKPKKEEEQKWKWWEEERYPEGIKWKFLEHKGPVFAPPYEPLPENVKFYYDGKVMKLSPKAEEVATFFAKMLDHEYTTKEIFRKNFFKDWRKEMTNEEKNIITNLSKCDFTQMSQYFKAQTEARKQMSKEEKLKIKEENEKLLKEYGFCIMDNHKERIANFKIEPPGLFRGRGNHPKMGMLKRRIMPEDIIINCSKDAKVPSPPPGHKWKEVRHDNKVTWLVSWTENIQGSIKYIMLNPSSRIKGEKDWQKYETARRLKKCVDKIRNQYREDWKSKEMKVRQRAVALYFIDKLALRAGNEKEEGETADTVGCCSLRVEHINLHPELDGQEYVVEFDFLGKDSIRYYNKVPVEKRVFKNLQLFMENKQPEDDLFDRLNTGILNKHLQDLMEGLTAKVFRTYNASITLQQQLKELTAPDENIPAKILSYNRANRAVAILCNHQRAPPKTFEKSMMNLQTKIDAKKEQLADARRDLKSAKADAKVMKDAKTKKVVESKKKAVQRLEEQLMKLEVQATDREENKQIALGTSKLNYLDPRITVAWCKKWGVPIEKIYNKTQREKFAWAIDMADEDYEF
Procedure, shortened: (§2)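 Relaxation assay: 90 fmol supercoiled pBS (SK+) DNA with 30 fmol recombinant Top1 (Sf-9/baculovirus). Compound either preincubated with Top1 for 5 min before DNA addition, or added simultaneously with DNA; then 37 °C for 15 min. Vehicle 2% DMSO. Read on 1% agarose gel. EC50 from mean ± SD of three experiments.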

[1] = biological target: T2, DNA topoisomerase 1 (Homo sapiens) (UniProt P11387); assay: as §1, with “cells at 1 uM” for “cells”, “method relative to control” for “method”; procedure, shortened: as §2
T2 sequence (whole entry): T1 sequence (P11387 whole entry)

[2] = biological target: T2, DNA topoisomerase 1 (Homo sapiens); assay: Inhibition of CPT-induced recombinant human topoisomerase1-supercoiled pBS SK(+) DNA cleavage complex after 30 mins using topoisomerase1 expressed in baculovirus infected sf9 cells by ethidium bromide staining based agarose gel electrophoresis method
Procedure, shortened: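 Plasmid cleavage assay: 50 fmol supercoiled pBS (SK+) with 100 fmol recombinant Top1 plus compound or CPT, or Top1 with CPT before compound addition, at 37 °C for 30 min. Nicked (form II) and supercoiled (form I) DNA resolved by gel.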

[3] = biological target: T2, DNA topoisomerase 1 (Homo sapiens); assay: Inhibition of recombinant human topoisomerase1-[32P]-labeled 25-mer duplex oligonucleotide cleavage complex formation at 10 to 50 uM after 30 mins using topoisomerase1 expressed in baculovirus infected sf9 cells by […]
MCF7 [4] = assay: Cytotoxicity against human MCF7 cells assessed as reduction in cell viability by MTT assay; assay type: functional, cell-based
Procedure, shortened: (§3)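 Survival of each cell line measured across a range of compound concentrations. Percent inhibition of viability at each concentration calculated against untreated control and IC50 estimated. MEFs were TDP1+/+ and TDP1–/– primary cells. Mean ± SD of at least three experiments in duplicate.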

[5] = biological target: T2, DNA topoisomerase 1 (Homo sapiens); assay: Induction of proteasome-mediated topoisomerase-1 degradation in human MCF7 cells at 10 uM by Western blot method; assay type: cell-based; conditions: TDE = time-dependent effect
Procedure, shortened: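 Whole-cell extracts of MCF7 cells treated with 10 μM for the indicated times, or preincubated with MG132 (100 nM) for 4 h before 12 h compound exposure. Top1 detected by Western blot with mouse monoclonal anti-Top1 (C21).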

[6] = biological target: T2, DNA topoisomerase 1 (Homo sapiens); assay: Inhibition of topoisomerase-1- genomic DNA cleavage complex in human MCF7 cells at 20 uM after 12 hrs by ICE assay; assay type: cell-based
Procedure, shortened: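 ICE bioassay in MCF7 cells. Treatment was CPT (10 μM) or compound (20 μM) for 12 h, or CPT for 6 h then compound for a further 6 h. Genomic DNA (0.5–4 μg) probed with anti-Top1 antibody. Quantified with n = 3, ± SEM, t test.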

MCF7 [7] = assay: Induction of ROS accumulation in human MCF7 cells at 10 uM up to 24 hrs by CM-H2DCFDA dye based spectrofluorometric method relative to control; assay type: functional
Procedure, shortened: (§4)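 MCF7 cells treated with 10 μM for the indicated times, with 0.2% DMSO as vehicle control, or pretreated with NAC (10 mM) for 30 min. ROS read as DCF fluorescence from CM-H2DCFDA. Mean ± SD of three independent experiments.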

MCF7 [8] = assay: Induction of ROS accumulation in human MCF7 cells at 10 uM up to 24 hrs in presence of ROS inhibitor NAC by CM-H2DCFDA dye based spectrofluorometric method; assay type: functional, cell-based; procedure, shortened: as §4
MCF7 [9] = assay: Induction of DNA strand breaks in human MCF7 cells at 10 to 20 uM after 12 hrs by alkaline comet assay relative to control; assay type: functional
Procedure, shortened: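 MCF7 cells exposed 12 h; some pretreated with NAC (10 mM) for 30 min first. Alkaline comet assay; mean comet tail scored over 20–25 cells (average ± SEM).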

MCF7 [10] = assay: Induction of apoptosis in human MCF7 cells at 10 to 20 uM after 12 hrs in presence of ROS inhibitor NAC by Annexin V-FITC/propidium iodide staining based confocal laser microscopic method relative to control; assay type: functional, cell-based
Procedure, shortened: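 MCF7 cells treated for 12 h, with or without 30 min pretreatment with NAC (10 mM). Phosphatidylserine stained with annexin V-FITC, nuclei counterstained with propidium iodide, imaged by confocal microscopy. Annexin V(+) fraction scored from about 100 cells (average ± SEM).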

HEK293 = assay: Cytotoxicity against HEK293 cells assessed as reduction in cell viability by MTT assay; assay type: cell-based; conditions: Homo sapiens; procedure, shortened: as §3

SMILES: CN(C)c1ccc(-c2c3nc(c(-c4ccc(N(C)C)cc4)c4ccc([nH]4)c(-c4ccc(C(=O)O)cc4)c4nc(c(-c5ccc(C(=O)O)cc5)c5ccc2[nH]5)C=C4)C=C3)cc1
- pEC50 (DNA topoisomerase 1): 6.42
- inhibition [1]: 85 to 99%
- inhibition [2]: Dose-dependent effect
- inhibition [3]: Active
- pIC50 (MCF7 [4]): 5.66
- Activity [5]: Tde
- inhibition [6]: Active
- fold change (FC) (MCF7 [7]): 3 - 5
- Activity (MCF7 [8]): inactive
- fold change (FC) (MCF7 [9]): 8
- Activity (MCF7 [10]): inactive
- pIC50 (HEK293): < 5.00
